In brackets after ≈: the same amount, converted by molar mass.
Assays:
[1] = Tmax in C57BL/6 mouse at 40 mg/kg, po formulated in 0.1% SLS; type: ADME, organism-based; set-up: dose 40 mg/kg, route oral; conditions: in vivo
Outline: (§1)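 Female C57BL/6 mice, single 40 mg/kg oral gavage; three mice per time point; plasma at 30 min to 24 h, LC-MS; noncompartmental parameters reported as means.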

[2] = test system: Mycobacterium tuberculosis; test: Antitubercular activity against Mycobacterium tuberculosis Erdman ATCC 35801 infected in C57BL/6 mouse assessed as viable bacterial load in lung at 200 mg/kg/day through gavage 5 days per week for 4 weeks starting on 10th day post-infection (reference value: 6.49 +/- 0.10 log10CFU/lung); type: functional
[3] = Oral bioavailability in Sprague-Dawley rat at 20 mg/kg; type: ADME, organism-based; conditions: in vivo
Salmonella typhimurium [4] = test: Toxicity in Salmonella typhimurium TA100 assessed as compound level per well causing cytotoxicity at 0.25 to 240 ug/well in presence of rat liver S9 fraction; type: organism-based; conditions: salmonella enterica subsp. enterica serovar typhimurium
Outline: (§2)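 MicroAmes: strains preincubated with or without Aroclor-induced rat liver S9, duplicate wells, six concentrations 0.25–250 μg equivalents/well; DMSO vehicle, 4-nitroquinoline-N-oxide (−S9) and 2-aminoanthracene (+S9) positive controls; revertant colonies counted; cytotoxicity noted as reduced revertants or background lawn; precipitation recorded.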

[5] = AUC (0 to infinity) in Sprague-Dawley rat at 5 mg/kg, iv; type: ADME, organism-based; set-up: time infinity, dose 5 mg/kg, route intravenous; conditions: plasma
[6] = test system: Mycobacterium tuberculosis; test: Antitubercular activity against Mycobacterium tuberculosis Erdman ATCC 35801 infected in C57BL/6 mouse assessed as viable bacterial load in spleen at 200 mg/kg twice daily through gavage 5 days per week for 4 weeks starting on 10th day post-infection (reference value: 4.79 +/- 0.21 log10CFU/spleen); type: functional
[7] = Half life in C57BL/6 mouse at 40 mg/kg, po formulated in 0.1% SLS; type: ADME, organism-based; set-up: dose 40 mg/kg, route oral; conditions: in vivo; outline: as §1
[8] = AUC (0 to infinity) in C57BL/6 mouse at 40 mg/kg, po formulated in 20% DMSODMSO, 20% PEG400, 60% (30% HP-beta-CD in water); type: ADME, organism-based; set-up: dose 40 mg/kg, route oral, time infinity; conditions: plasma
CYP2C9 = CYP2C9 (Homo sapiens, UniProt P11712); test: Inhibition of human recombinant CYP2C9 at 10 uM incubated for 80 mins at 37 degC using 7-methoxy-4-trifluoromethylcoumarin substrate; type: ADME; conditions: recombinant CYP2C9, probe 7-methoxy-4-trifluoromethylcoumarin
Chain of CYP2C9 (P11712 whole entry): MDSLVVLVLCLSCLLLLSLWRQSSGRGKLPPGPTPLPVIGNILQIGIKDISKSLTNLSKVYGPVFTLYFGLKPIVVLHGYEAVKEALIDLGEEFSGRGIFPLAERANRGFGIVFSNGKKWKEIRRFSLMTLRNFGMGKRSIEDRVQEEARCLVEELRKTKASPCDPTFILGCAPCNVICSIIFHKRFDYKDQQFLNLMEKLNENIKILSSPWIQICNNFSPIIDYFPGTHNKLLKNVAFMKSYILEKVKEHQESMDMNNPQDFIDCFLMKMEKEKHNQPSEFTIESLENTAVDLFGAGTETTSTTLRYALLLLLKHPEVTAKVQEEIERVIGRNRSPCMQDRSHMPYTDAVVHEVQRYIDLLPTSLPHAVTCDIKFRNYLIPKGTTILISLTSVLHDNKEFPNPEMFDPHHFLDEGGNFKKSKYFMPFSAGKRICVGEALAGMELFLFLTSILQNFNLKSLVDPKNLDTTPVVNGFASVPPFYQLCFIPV

[9] = AUC (0 to infinity) in Sprague-Dawley rat at 20 mg/kg, po; type: ADME, organism-based; set-up: time infinity, dose 20 mg/kg, route oral; conditions: plasma
[10] = Metabolic stability in human liver microsomes assessed as parent compound remaining at 1 uM incubated for 1 hr by HPLC-MS/MS method; type: ADME, Microsome; conditions: read-out: Stability
Outline: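 Pooled mixed-gender human liver microsomes (0.3 mg/mL protein), 1 μM compound with NADP-regenerating system in phosphate buffer pH 7.4, 1 h at 37 °C; parent measured at start and end by HPLC-MS/MS; duplicate means.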

[11] = test system: Mycobacterium tuberculosis; test: Antitubercular activity against Mycobacterium tuberculosis H37Rv incubated at 37 degC for 7 days by microplate alamar blue assay; type: functional; conditions: Mycobacterium tuberculosis, H37Rv, 168 h
Outline: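 Mtb H37Rv was grown in 7H9 broth with glycerol, Casitone, 10% OADC and 0.05% Tween 80 to OD600 0.4. Compounds were 2-fold serially diluted from DMSO stocks in 7H9, and wells were inoculated at 2 × 10⁵ CFU/mL. After 7 days at 37 °C, Alamar Blue was added and read after a further 24 h. MIC was the lowest concentration preventing the blue-to-pink change.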

[12] = Half life in Sprague-Dawley rat at 20 mg/kg, po; type: ADME, organism-based; set-up: dose 20 mg/kg, route oral; conditions: in vivo
Salmonella typhimurium [13] = test: Mutagenicity in Salmonella typhimurium TA100 assessed as mean revertant colonies at 0.25 to 240 ug/well in presence of rat liver S9 fraction; type: toxicity, organism-based; conditions: salmonella enterica subsp. enterica serovar typhimurium; outline: as §2
Salmonella typhimurium [14] = test: Mutagenicity in Salmonella typhimurium TA98 assessed as mean revertant colonies at 0.25 to 240 ug/well in absence of rat liver S9 fraction; type: toxicity, organism-based; conditions: salmonella enterica subsp. enterica serovar typhimurium; outline: as §2
Salmonella typhimurium [15] = test: Toxicity in Salmonella typhimurium TA100 assessed as compound level per well causing cytotoxicity at 0.25 to 240 ug/well in absence of rat liver S9 fraction; type: organism-based; conditions: salmonella enterica subsp. enterica serovar typhimurium; outline: as §2
[16] = Efflux ratio in human Caco2 cells incubated for 1 hr at 37 degC by HPLC-MS/MS method; type: ADME, cell-based; conditions: Caco-2
[17] = test system: Mycobacterium tuberculosis; test: Antitubercular activity against Mycobacterium tuberculosis H37Rv incubated at 37 degC for 14 days in presence of 40% human serum by microplate alamar blue assay; type: functional; conditions: 336 h
Outline: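 This is the MABA run in 7H9 broth containing 40% human serum. Compounds were 2-fold serially diluted, and wells were inoculated with H37Rv at 2 × 10⁵ CFU/mL. Incubation was at 37 °C for 14 days, then Alamar Blue was added. MIC was the lowest concentration preventing the blue-to-pink colour change.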

[18] = Solubility in simulated intestinal fluid at pH 7.6 by HPLC method; type: physicochemical
Outline: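 Simulated intestinal fluid medium; each analogue 200 μM final in 2% DMSO, shaken 24 h at room temperature, then HPLC with photodiode array read at 230 nm; duplicate, means given.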

[19] = Cmax in C57BL/6 mouse at 40 mg/kg, po formulated in 0.1% SLS; type: ADME, organism-based; set-up: dose 40 mg/kg, route oral; conditions: in vivo; outline: as §1
[20] = Solubility in simulated gastric fluid at pH 1.5 by HPLC method; type: physicochemical
Outline: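 Compound at 200 μM final in 2% DMSO in simulated gastric fluid, shaken 24 h at room temperature; HPLC-photodiode array detection at 230 nm; duplicate means.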

Salmonella typhimurium [21] = test: Mutagenicity in Salmonella typhimurium TA100 assessed as mean revertant colonies at 0.25 to 240 ug/well in absence of rat liver S9 fraction; type: toxicity, organism-based; conditions: salmonella enterica subsp. enterica serovar typhimurium; outline: as §2
[22] = AUC (0 to infinity) in C57BL/6 mouse at 40 mg/kg, po formulated in 0.1% SLS; type: ADME, organism-based; set-up: time infinity, dose 40 mg/kg, route oral; conditions: plasma
Vero = test: Cytotoxicity against african green monkey Vero cells; type: cell-based, Chlorocebus sabaeus; conditions: Chlorocebus sabaeus, Vero; read-out: IC50
[23] = Permeability across basolateral to apical side in human Caco2 cells incubated for 1 hr at 37 degC by HPLC-MS/MS method; type: ADME, cell-based; conditions: Caco-2
[24] = Volume of distribution in Sprague-Dawley rat at 5 mg/kg, iv; type: ADME, organism-based; set-up: dose 5 mg/kg, route intravenous; conditions: in vivo
Outline: (§3)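 Male Sprague-Dawley rats (n = 3), single 5 mg/kg iv dose as solution in PEG300/DMSO 50:50; plasma sampled 0.083–24 h, LC-MS bioanalysis; noncompartmental analysis, means.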

[25] = test system: Mycobacterium tuberculosis; test: Antitubercular activity against non-replicating Mycobacterium tuberculosis H37Rv incubated for 10 days by LORA method; type: functional; conditions: 240 h
Outline: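 H37Rv carrying pFCA-luxAB was adapted to low oxygen by gradual self-depletion in a sealed, slowly stirred flask. It was then exposed to compounds for 10 days under anaerobic conditions. Cultures recovered for 28 h in ambient oxygen before n-decanal substrate was added and luminescence read. MIC was the lowest concentration giving a 90% reduction in luminescence versus untreated controls.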

[26] = Elimination half life in Sprague-Dawley rat at 5 mg/kg, iv; type: ADME, organism-based; set-up: dose 5 mg/kg, route intravenous; conditions: in vivo, read-out: beta t1/2 (converted); outline: as §3
[27] = Cmax in C57BL/6 mouse at 40 mg/kg, po formulated in 20% DMSODMSO, 20% PEG400, 60% (30% HP-beta-CD in water); type: ADME, organism-based; set-up: dose 40 mg/kg, route oral; conditions: in vivo; outline: as §1

O=C1C2=Nc3ccccc3CN2c2ccc(Cl)cc21
Tmax [1]: 1 h
log10cfu [2]: 6.58
bioavailability [3]: 8%
Activity (Salmonella typhimurium [4]): >= 2.5 ug
AUC(0-inf) [5]: 930 ng·h/mL
log10cfu [6]: 4.89
half-life [7]: 3.08 h
AUC(0-inf) [8]: 968 ng·h/mL
inhibition at 80 min, 10 µM (CYP2C9): 27%
AUC(0-inf) [9]: 300 ng·h/mL
remaining at 1 h, 1 µM [10]: 53%
MIC [11]: 0.125 µg/mL (≈ 0.465 µM)
half-life [12]: 3.33 h
Activity (Salmonella typhimurium [13]): Non-toxic
Activity (Salmonella typhimurium [14]): Non-toxic
Activity (Salmonella typhimurium [15]): >= 2.5 ug
efflux ratio at 1 h [16]: > 1
MIC [17]: 0.125 µg/mL
solubility [18]: 19.3 µM (≈ 5.19 µg/mL)
Cmax [19]: 197 ng/mL
solubility [20]: 79.2 µM (≈ 21.3 µg/mL)
Activity (Salmonella typhimurium [21]): Non-toxic
AUC(0-inf) [22]: 1400 ng·h/mL
IC50 (Vero): 40 µg/mL (≈ 149 µM)
Papp B→A at 1 h [23]: 20.8 ×10⁻⁶ cm/s
Vd [24]: 11.7 L/kg
MIC90 [25]: 24 µg/mL (≈ 89.3 µM)
half-life [26]: 1.42 h
Cmax [27]: 371 ng/mL
